Compounds with a hit are over-represented: about 2.4% of the library has one in this group of screens.
DNMT1 block: blocks human DNA methyltransferase DNMT1; inhibition (reported as % activation of signal), % at 10 µM; hit rate 0.83% among 360,000; DNMT1 molecular beacon, Hinp1I cleavage, fluorescence; P26358; in the data active = inhibition above about 50%
NadD block: inhibitors of Staphylococcus aureus NadD | purified NadD enzyme, colorimetric absorbance read-out | inhibition, % at 20 µM | hit rate 0.78% among 360,000 | AID 602399; in the data active = inhibition above about 26%
SUMO1 PPI mod: SUMO1-SIM interaction modulation | SUMO1 binding to a labelled peptide, TR-FRET, 1 h | hit rate 0.33% among 360,000 | inhibition, % at 20 µM; in the data active = inhibition above about 37%
Target sequence (P63165 whole entry, looked up): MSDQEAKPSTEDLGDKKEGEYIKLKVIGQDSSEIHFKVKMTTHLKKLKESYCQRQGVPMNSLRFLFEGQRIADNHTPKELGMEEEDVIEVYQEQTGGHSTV
Scp1 inh: Scp-1 (human) phosphatase inhibition; Q9GZU7; Recombinant Scp1, phosphopeptide, malachite green phosphate absorbance; inhibition, % at 20 µM; hit rate 0.88% among 340,000; AID 493091;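 active = inhibition above about 50% at 20 µM, limit read from the data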
Target sequence (Q9GZU7 76-261 limits assumed): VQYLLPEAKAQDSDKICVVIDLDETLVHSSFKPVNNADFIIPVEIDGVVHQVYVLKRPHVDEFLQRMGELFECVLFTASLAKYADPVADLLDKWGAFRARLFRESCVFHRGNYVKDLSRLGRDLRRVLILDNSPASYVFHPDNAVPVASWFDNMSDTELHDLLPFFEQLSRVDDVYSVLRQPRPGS
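Times: enzyme reaction 45 min at room temperature, colour 5 min, stabilisation 30 min. Material: SCP-1 catalytic fragment, aa 76-261. Medium: Acidic Tris acetate buffer with magnesium and detergent. Signal: colorimetric free-phosphate detection, absorbance 630 nm. Read-out basis: % inhibition of SCP-1 phosphate liberation. Reagent: Phosphorylated 17-residue peptide substrate.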
STEP block: inhibitors of human striatal-enriched phosphatase STEP; recombinant STEP, OMFP fluorogenic substrate, fluorescence; inhibition, % at 20 µM; hit rate 0.25% among 360,000; AID 588621;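 active = inhibition at 20 µM, scaled per plate between control wells, above about 37%, limit read from the data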
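material = STEP tyrosine phosphatase | reagent = fluorogenic phosphatase substrate OMFP at 25 µM final | doses = single compound dose of 20 µM, 1% DMSO final | schedule = 20 min reaction, room temperature, in the dark | measured by = fluorescence, 480/540 nm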
LMPTP block: LMPTP (human) inhibition | recombinant LMPTP-A, OMFP fluorogenic substrate, fluorescence intensity | hit rate 0.22% among 360,000 | inhibition, % at 20 µM;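 active = compounds that cut the enzyme signal by at least half of the control window in the single-dose screen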
Target sequence (P24666 whole entry, looked up): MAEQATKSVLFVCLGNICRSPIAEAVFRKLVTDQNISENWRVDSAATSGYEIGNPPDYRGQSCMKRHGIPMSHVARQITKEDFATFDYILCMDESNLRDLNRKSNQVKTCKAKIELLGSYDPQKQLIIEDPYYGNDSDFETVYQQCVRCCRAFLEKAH
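Test system: LMPTP-A phosphatase enzyme. Amount: LMPTP-A at 0.625 nM final in the reaction. Reagent: OMFP substrate, 400 µM final. Times: 50 min at room temperature. Signal: endpoint fluorescence intensity from OMFP dephosphorylation. Read-out basis: % inhibition. Benchmarks: no-enzyme and uninhibited controls.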
Scp1 confirm: Scp-1 (human) inhibition, single-dose confirmed; shares compounds with Scp1 inh; recombinant SCP-1 catalytic domain, phosphate release, malachite green absorbance; inhibition, % at 20 µM; hit rate 61% among 2,500; AID 540281
MG interference: interferes with malachite green readout, flagging false Scp-1 hits. shares compounds with Scp1 inh. Colorimetric interference counterscreen, malachite green absorbance 630 nm. apparent inhibition (interference), % at 20 µM. 2,500 tested, under 10 active;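 also: compounds added after enzyme reaction finished so only phosphate colour detection is probed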
Scp-1 Tm shift: validation of human Scp-1 inhibitors by thermal shift binding; shares compounds with Scp1 inh; Recombinant SCP1, Sypro Orange thermal shift Tm; thermal shift relative to vanadate control, % at 40 µM; hit rate 25% among 1,500;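 active = substances whose mean melting-temperature shift, as a percentage of the reference inhibitor's shift, reaches about 5.3%, limit read from the data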
Each line names hits and unclear results; the compound was inactive in the other large screens (follow-up assays come after a bar, where shown).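 The calls were made as follows, unless noted: active = inhibition of at least 30% at 20 µM; inactive = the rest.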

CCc1cccc(C)c1NC(=O)COC(=O)C1CCN(S(=O)(=O)c2ccccc2)CC1	none
COCCN(C(=O)c1cc(-c2ccco2)nc2ccccc12)c1c(N)n(Cc2ccccc2)c(=O)[nH]c1=O	Scp1 inh 64.1 | Scp1 confirm 57.7 | MG interference inactive | Scp-1 Tm shift inactive
CC(=O)CSc1ccc(C(=O)O)cn1	none
C[N+]1(CCCCSc2ccc(O)cc2)CCCCC1	Scp1 inh 98 | Scp1 confirm 83 | MG interference inactive | Scp-1 Tm shift inactive
COc1ccc(NC(=O)c2cnn(-c3ccccc3)c2C)cc1	none
Cn1cccc/c1=N\c1cccc[n+]1C	Scp1 inh 106.6 | Scp1 confirm inactive | MG interference inactive
Cc1ccc(CN2CC(C(=O)Nc3ncc(C)s3)CC2=O)cc1 (centres undefined)	Scp1 inh 51 | Scp1 confirm inactive | MG interference inactive
N=c1c(S(=O)(=O)c2ccc(Cl)cc2)cc2c(=O)n3ccccc3nc2n1CC1CCCO1 (centres undefined)	none
CC(=O)Nn1c(COc2ccccc2C)nc2ccccc2c1=O	none
O=C(CNc1ccc2ccccc2c1)N/N=C/c1ccc(OC(=O)/C=C/c2ccco2)cc1	none
O=C(Nc1ccc(N2CCOCC2)cc1N1CCOCC1)c1ccc(Br)cc1	none
CCCCn1c(N)c(N(CCOC)C(=O)c2cc(-c3ccco3)nc3ccccc23)c(=O)[nH]c1=O	Scp1 inh 58.2 | Scp1 confirm 67.0 | MG interference inactive | Scp-1 Tm shift inactive
O=C1CC(=O)N2N=C(c3ccc([N+](=O)[O-])cc3)SC2=N1	Scp1 inh 69.0 | Scp1 confirm 67.9 | MG interference inactive | Scp-1 Tm shift 6.2
O=C1CCCC2=C1C(c1ccccn1)Nc1ccc(C(=O)c3ccccc3)cc1N2 (centres undefined)	none
COCCN(C(=O)COC(=O)/C=C/c1ccc(C(F)(F)F)cc1)c1c(N)n(Cc2ccccc2)c(=O)[nH]c1=O	Scp1 inh 58.4 | Scp1 confirm inactive | MG interference inactive
O=C(c1ccc(CSc2nc3ccncc3[nH]2)cc1)N1CCCCC1	none
CCOC(=O)N1CCC(NC(=O)c2cccc3c2C(=O)N(c2ccc(OC)cc2)C3)CC1	Scp1 inh 52 | Scp1 confirm 49 | MG interference inactive | Scp-1 Tm shift inactive
Cc1c(OC(=O)c2ccc([N+](=O)[O-])cc2)c2c(c[n+]1C)COC(C)(C)OC2	Scp1 inh 67 | Scp1 confirm 79 | MG interference inactive | Scp-1 Tm shift inactive
O=C(O)c1cccc2c1C(=O)N(c1ccc3c(c1)Cc1ccccc1-3)C2=O	Scp1 inh 64.4 | Scp1 confirm 60.2 | MG interference inactive | Scp-1 Tm shift inactive
CCN(CC)C(=O)CC(c1ccccc1)c1ccco1 (centres undefined)	none
O=S(=O)(c1cnc[nH]1)N1CCN(c2ccccc2)CC1	none
Cc1cccc(C2Nc3cccc4cccc(c34)N2)c1	none
CCOc1ccc(/C=C2\SC(=S)N(CCC(=O)Nc3ccccc3C(=O)O)C2=O)cc1	Scp1 inh 64 | Scp1 confirm 44 | MG interference inactive | Scp-1 Tm shift 18
O=C(NCCCNC(=O)c1ccccc1F)c1ccco1	none
Nc1nc2c(s1)CCCCCCCCCC2	none
Cc1ccc(CN2C(=O)C(CC(C)C)Nc3ncnc(N4CCOCC4)c32)cc1 (centres undefined)	none
O=C(O)c1ccc(Oc2ccc(S(=O)(=O)c3ccc(C(=O)O)c(C(=O)O)c3)cc2)cc1	Scp1 inh 54 | Scp1 confirm 41 | MG interference inactive | Scp-1 Tm shift inactive

Screens from PubChem.
